Source: ChEMBL document CHEMBL4038305, “Benzoxaborole Antimalarial Agents. Part 5. Lead Optimization of Novel Amide Pyrazinyloxy Benzoxaboroles and Identification of a Preclinical Candidate” (J Med Chem, 2017)

What was measured:
[1] = Volume of distribution at steady state in CD1 mouse at 5 mg/kg, iv by HPLC/MS analysis; assay type: ADME, organism-based; conditions: in vivo, read-out: Vdss
Procedure, shortened: (§1)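 Female CD-1 mice, male SD rats or beagle dogs given 5 mg/kg by iv injection or oral gavage. Formulation was PEG300/propylene glycol/water 55/25/20, pH 6. Blood samples analysed by HPLC–MS/MS; parameters include AUC0-inf extrapolated to infinity and terminal half-life.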

[2] = Terminal half life in CD1 mouse at 5 mg/kg, iv by HPLC/MS analysis; assay type: ADME, organism-based; conditions: in vivo, read-out: beta t1/2 (converted); procedure, shortened: as §1
[3] = Tmax in CD1 mouse plasma at 5 mg/kg, po via gavage by HPLC/MS analysis; assay type: ADME, organism-based; procedure, shortened: as §1
[4] = Cmax in CD1 mouse plasma at 5 mg/kg, po via gavage by HPLC/MS analysis; assay type: ADME, organism-based; design: dose 5 mg/kg, route oral
Procedure, shortened: (§2)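 Female CD-1 mice, male SD rats and beagle dogs received 5 mg/kg either iv or by oral gavage. Vehicle was PEG 300/propylene glycol/water (55/25/20, pH 6). Blood was sampled and drug measured by HPLC-MS/MS.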

[5] = AUC (0 to infinity) in CD1 mouse at 5 mg/kg, po via gavage by HPLC/MS analysis; assay type: ADME, organism-based; design: dose 5 mg/kg, time infinity, route oral; conditions: in vivo
[6] = Clearance in CD1 mouse at 5 mg/kg, iv by HPLC/MS analysis; assay type: ADME, organism-based; conditions: in vivo; procedure, shortened: as §2
[7] = Oral bioavailability in CD1 mouse at 5 mg/kg by HPLC/MS analysis; assay type: ADME, organism-based; conditions: in vivo; procedure, shortened: as §1
Plasmodium berghei [8] = assay: Antimalarial activity against Plasmodium berghei infected in Swiss Webster mouse assessed as mouse survival rate at 200 mg/kg administered once daily via oral gavage for 4 consecutive days beginning 1 hr after infection measured on day 13 post infection relative to control; assay type: functional
Procedure, shortened: (§3)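 P. berghei-infected erythrocytes taken from a previously infected mouse were injected intraperitoneally. Oral dosing, once daily for 4 consecutive days, began 1 h after infection, in polyethylene glycol 300/propylene glycol/water (55/25/20 by weight). Chloroquine at 30 mg/kg was the positive control, with a vehicle-only group. Percent survival was recorded daily from day 4 to day 20.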

Plasmodium berghei [9] = assay: Antimalarial activity against Plasmodium berghei infected in Swiss Webster mouse assessed as mouse survival rate at 200 mg/kg administered once daily via oral gavage for 4 consecutive days beginning 1 hr after infection measured on day 10 post infection relative to control; assay type: functional; procedure, shortened: as §3
Plasmodium berghei [10] = assay: Antimalarial activity against Plasmodium berghei infected in Swiss Webster mouse assessed as mouse survival rate at 200 mg/kg administered once daily via oral gavage for 4 consecutive days beginning 1 hr after infection measured on day 4 post infection relative to control; assay type: functional; procedure, shortened: as §3
Plasmodium berghei [11] = assay: Antimalarial activity against Plasmodium berghei infected in Swiss Webster mouse assessed as mouse survival rate at 200 mg/kg administered once daily via oral gavage for 4 consecutive days beginning 1 hr after infection measured on day 8 post infection relative to control; assay type: functional; procedure, shortened: as §3
Plasmodium berghei [12] = assay: Antimalarial activity against Plasmodium berghei infected in Swiss Webster mouse assessed as mouse survival rate at 200 mg/kg administered once daily via oral gavage for 4 consecutive days beginning 1 hr after infection measured on day 20 post infection relative to control; assay type: functional; procedure, shortened: as §3
Plasmodium berghei [13] = assay: Antimalarial activity against Plasmodium berghei infected in Swiss Webster mouse assessed as mouse survival rate at 200 mg/kg administered once daily via oral gavage for 4 consecutive days beginning 1 hr after infection measured on day 9 post infection relative to control; assay type: functional; procedure, shortened: as §3
Plasmodium berghei [14] = assay: Antimalarial activity against Plasmodium berghei infected in Swiss Webster mouse assessed as mouse survival rate at 200 mg/kg administered once daily via oral gavage for 4 consecutive days beginning 1 hr after infection measured on day 12 post infection relative to control; assay type: functional; procedure, shortened: as §3
Plasmodium berghei [15] = assay: Antimalarial activity against Plasmodium berghei infected in Swiss Webster mouse assessed as mouse survival rate at 200 mg/kg administered once daily via oral gavage for 4 consecutive days beginning 1 hr after infection measured on day 7 post infection relative to control; assay type: functional; procedure, shortened: as §3
Plasmodium berghei [16] = assay: Antimalarial activity against Plasmodium berghei infected in Swiss Webster mouse assessed as mouse survival rate at 100 mg/kg administered once daily via oral gavage for 4 consecutive days beginning 1 hr after infection measured from day 16 to day 19 post infection relative to control; assay type: functional
Procedure, shortened: (§4)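 Mice given an intraperitoneal injection of P. berghei-infected erythrocytes taken from a previously infected animal. Oral dosing once daily for 4 consecutive days, starting 1 h after infection. Vehicle: polyethylene glycol 300/propylene glycol/water (weight ratio 55/25/20). Percent survival recorded daily from day 4 to day 20. Chloroquine 30 mg/kg and vehicle-only groups served as controls.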

Plasmodium berghei [17] = assay: Antimalarial activity against Plasmodium berghei infected in Swiss Webster mouse assessed as mouse survival rate at 100 mg/kg administered once daily via oral gavage for 4 consecutive days beginning 1 hr after infection measured on day 20 post infection relative to control; assay type: functional; procedure, shortened: as §4
Plasmodium berghei [18] = assay: Antimalarial activity against Plasmodium berghei infected in Swiss Webster mouse assessed as mouse survival rate at 200 mg/kg administered once daily via oral gavage for 4 consecutive days beginning 1 hr after infection measured on day 6 post infection relative to control; assay type: functional; procedure, shortened: as §3
Plasmodium berghei [19] = assay: Antimalarial activity against Plasmodium berghei infected in Swiss Webster mouse assessed as mouse survival rate at 200 mg/kg administered once daily via oral gavage for 4 consecutive days beginning 1 hr after infection measured on day 15 post infection relative to control; assay type: functional; procedure, shortened: as §3
Plasmodium berghei [20] = assay: Antimalarial activity against Plasmodium berghei infected in Swiss Webster mouse assessed as mouse survival rate at 200 mg/kg administered once daily via oral gavage for 4 consecutive days beginning 1 hr after infection measured on day 11 post infection relative to control; assay type: functional; procedure, shortened: as §3
Plasmodium berghei [21] = assay: Antimalarial activity against Plasmodium berghei infected in Swiss Webster mouse assessed as mouse survival rate at 200 mg/kg administered once daily via oral gavage for 4 consecutive days beginning 1 hr after infection measured on day 14 post infection relative to control; assay type: functional; procedure, shortened: as §3
Plasmodium berghei [22] = assay: Antimalarial activity against Plasmodium berghei infected in Swiss Webster mouse assessed as mouse survival rate at 200 mg/kg administered once daily via oral gavage for 4 consecutive days beginning 1 hr after infection measured from day 16 to day 19 post infection relative to control; assay type: functional; procedure, shortened: as §3
Plasmodium falciparum = assay: Antimalarial activity against Plasmodium falciparum 3D7 0087/N9 infected in NOD/SCID IL2R gamma null mouse assessed as compound concentration in whole blood require to reduce parasitemia in peripheral blood administered once daily via oral gavage for 4 consecutive days measured on day 7 post infection; assay type: functional
Plasmodium berghei [23] = assay: Antimalarial activity against Plasmodium berghei infected in Swiss Webster mouse assessed as mouse survival rate at 100 mg/kg administered once daily via oral gavage for 4 consecutive days beginning 1 hr after infection measured on day 16 post infection relative to control; assay type: functional; procedure, shortened: as §4
Plasmodium berghei [24] = assay: Antimalarial activity against Plasmodium berghei infected in Swiss Webster mouse assessed as mouse survival rate at 100 mg/kg administered once daily via oral gavage for 4 consecutive days beginning 1 hr after infection measured on day 17 post infection relative to control; assay type: functional; procedure, shortened: as §4
Plasmodium berghei [25] = assay: Antimalarial activity against Plasmodium berghei infected in Swiss Webster mouse assessed as mouse survival rate at 1.1 mg/kg administered once daily via oral gavage for 4 consecutive days beginning 1 hr after infection measured on day 6 post infection relative to control; assay type: functional; procedure, shortened: as §4
Plasmodium berghei [26] = assay: Antimalarial activity against Plasmodium berghei infected in Swiss Webster mouse assessed as mouse survival rate at 1.1 mg/kg administered once daily via oral gavage for 4 consecutive days beginning 1 hr after infection measured on day 5 post infection relative to control; assay type: functional; procedure, shortened: as §4
Plasmodium berghei [27] = assay: Antimalarial activity against Plasmodium berghei infected in Swiss Webster mouse assessed as mouse survival rate at 1.1 mg/kg administered once daily via oral gavage for 4 consecutive days beginning 1 hr after infection measured on day 7 post infection relative to control; assay type: functional; procedure, shortened: as §4

SMILES | Vd [1] | half-life [2] | Tmax [3] | Cmax [4] | AUC(0-inf) [5] | clearance [6] | bioavailability [7] | survival at 200 mg/kg (Plasmodium berghei [8]) | survival at 200 mg/kg (Plasmodium berghei [9]) | survival at 200 mg/kg (Plasmodium berghei [10]) | survival at 200 mg/kg (Plasmodium berghei [11]) | survival at 200 mg/kg (Plasmodium berghei [12]) | survival at 200 mg/kg (Plasmodium berghei [13]) | survival at 200 mg/kg (Plasmodium berghei [14]) | survival at 200 mg/kg (Plasmodium berghei [15]) | survival at 100 mg/kg (Plasmodium berghei [17]) | survival at 200 mg/kg (Plasmodium berghei [18]) | survival at 200 mg/kg (Plasmodium berghei [19]) | survival at 200 mg/kg (Plasmodium berghei [20]) | survival at 200 mg/kg (Plasmodium berghei [21]) | other results
Cc1c(Oc2cnc(C(=O)N[C@@H](CO)CC(F)(F)F)cn2)ccc2c1B(O)OC2 | 0.741 L/kg | 3 h | 1 h | 2100 ng/mL | 13400 ng·h/mL | 3.97 mL/min/kg | 64% |  |  |  |  |  |  |  |  |  |  |  |  |  | 
CCCC1(O)CN(C(=O)c2cnc(Oc3ccc4c(c3C)B(O)OC4)cn2)C1 |  |  |  |  |  |  |  | 100% | 100% | 100% | 100% | 0% | 100% | 100% | 100% | 0% | 100% | 100% | 100% | 100% | survival at 100 mg/kg (Plasmodium berghei [16]): 20%
CCC[C@H](CO)NC(=O)c1cnc(Oc2ccc3c(c2C)B(O)OC3)cn1 | 0.874 L/kg | 4.2 h | 0.5 h | 4000 ng/mL | 21600 ng·h/mL | 4.05 mL/min/kg | 103% | 100% | 100% | 100% | 100% | 100% | 100% | 100% | 100% |  | 100% | 100% | 100% | 100% | survival at 200 mg/kg (Plasmodium berghei [22]): 100%; AUCED90 (Plasmodium falciparum): 7.45 µg.hr/ml/day
Cc1c(Oc2cnc(C(=O)NCCO)cn2)ccc2c1B(O)OC2 | 0.636 L/kg | 3 h | 1 h | 4300 ng/mL | 29600 ng·h/mL | 2.65 mL/min/kg | 94% |  | 0% | 100% | 80% |  | 80% |  | 100% |  | 100% |  |  |  | 
Cc1c(Oc2cnc(C(=O)N3CC(C)(O)C3)cn2)ccc2c1B(O)OC2 | 0.888 L/kg | 7.1 h | 0.5 h | 3900 ng/mL | 20700 ng·h/mL | 4.07 mL/min/kg | 101% |  |  |  |  |  |  |  |  |  |  |  |  |  | survival at 100 mg/kg (Plasmodium berghei [23]): 60%; AUCED90 (Plasmodium falciparum): 1.4 µg.hr/ml/day; survival at 100 mg/kg (Plasmodium berghei [24]): 0%
Cc1c(Oc2cnc(C(=O)N3CC(O)(C(F)(F)F)C3)cn2)ccc2c1B(O)OC2 |  |  |  |  |  |  |  |  |  |  |  |  |  |  |  | 100% |  |  |  |  | survival at 1.1 mg/kg (Plasmodium berghei [25]): 100%; survival at 1.1 mg/kg (Plasmodium berghei [26]): 100%; survival at 100 mg/kg (Plasmodium berghei [16]): 100%; survival at 1.1 mg/kg (Plasmodium berghei [27]): 0%
CCC1(O)CN(C(=O)c2cnc(Oc3ccc4c(c3C)B(O)OC4)cn2)C1 |  |  |  |  |  |  |  | 100% | 100% | 100% | 100% | 80% | 100% | 100% | 100% |  | 100% | 100% | 100% | 100% | survival at 200 mg/kg (Plasmodium berghei [22]): 80%; AUCED90 (Plasmodium falciparum): 1.6 µg.hr/ml/day
Cc1c(Oc2cnc(C(=O)N3CC(O)(C(C)C)C3)cn2)ccc2c1B(O)OC2 |  |  |  |  |  |  |  | 100% | 100% | 100% | 100% | 100% | 100% | 100% | 100% | 80% | 100% | 100% | 100% | 100% | survival at 200 mg/kg (Plasmodium berghei [22]): 100%; survival at 1.1 mg/kg (Plasmodium berghei [25]): 100%; survival at 1.1 mg/kg (Plasmodium berghei [26]): 100%; survival at 100 mg/kg (Plasmodium berghei [23]): 100%; survival at 100 mg/kg (Plasmodium berghei [24]): 100%; survival at 1.1 mg/kg (Plasmodium berghei [27]): 0%
Cc1c(Oc2cnc(C(=O)NC(C)CO)cn2)ccc2c1B(O)OC2 (stereo not given) | 0.603 L/kg | 3.1 h | 1 h | 3800 ng/mL | 33000 ng·h/mL | 2.13 mL/min/kg | 85% |  |  |  |  |  |  |  |  |  |  |  |  |  | 
